# Shown are actives, neighbours in structure and some others; about 3.7% of the full set was active somewhere.
# KCNQ1 block: inhibitors of human KCNQ1 channel, primary screen, cell-based, thallium flux, high-throughput; Potassium voltage-gated channel subfamily KQT member 1 (Homo sapiens), P51787; CHO-K1 KCNQ1, FluxOR thallium flux fluorescence; active compounds read high; B-score at 10 µM; 310,000 tested, 1.3% active; AID 2642, 2010;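 active means compounds whose thallium flux B-score, printed positive for inhibition, exceeds three library SD while starting fluorescence stays within three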;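 further: channel opened by potassium depolarization with thallium stimulus after 20 min compound exposure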
# KCNK9 inh: KCNK9 potassium channel inhibitors, primary screen, HEK293 cells, thallium flux. Potassium channel subfamily K member 9 (Homo sapiens), Q9NPC2. FluxOR thallium flux fluorescence; active compounds read low. B-score at 10 µM. 310,000 tested, 1.2% active. AID 488922, 2010;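 active means ratio B-score over 3 SD below the library mean, with starting fluorescence within 5 SD of its mean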;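 further: negative B-score means less thallium flux so channel inhibition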
# Kir21 block: inhibitors of mouse Kir2.1 inward-rectifier potassium channel; B-score at 10 µM; AID 1672, 2009; Inward rectifier potassium channel 2 (Mus musculus), P35561; HEK293-Kir2.1, FluxOR thallium flux fluorescence; active compounds read low; 310,000 tested, 0.85% active;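 active means fluorescence ratio B-score at or below minus 3 SD of library scores, with starting-brightness B-score within 2 SD, cut at about -4.2 in these data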;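 further: channel flux triggered by added potassium and thallium sulfate stimulus; B-score of peak minus minimum fluorescence over baseline after thallium stimulus; more negative B-score means stronger Kir2.1 block with less thallium influx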
# hERG protect: hERG rescue from dofetilide block, primary screen, cell-based, CHO-hERG, FluxOR thallium flux, dofetilide IC70; Voltage-gated inwardly rectifying potassium channel KCNH2 (Homo sapiens), Q12809; dofetilide IC70 present; activation (rescue from dofetilide block), less the hit threshold, % at 10 µM; 310,000 tested, 0.51% active; AID 1511, 2009;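 active means activation above the mean of controls blocked by dofetilide plus 5 SD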;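 further: thallium influx through hERG after potassium depolarization seen as dye fluorescence rise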
# KCNQ1 pot: potentiators or activators of KCNQ1 channel, primary screen, cell-based, thallium flux, high-throughput; 310,000 tested, 0.35% active; B-score at 10 µM; Potassium voltage-gated channel subfamily KQT member 1 (Homo sapiens), P51787; CHO-K1 KCNQ1, thallium flux FluxOR fluorescence; active compounds read high;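 active means fluorescence ratio B-score, a plate-corrected score, at least three library SD, with initial intensity B-score within 5 SD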
#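 Schedule – 37 °C overnight plating, 90-min dark dye load, 20-min compound pretreatment · System – stable KCNQ1 CHO-K1 line · Probe or stimulus – thallium- and potassium-containing depolarizing buffer · Measured by – kinetic FluxOR fluorescence, 10 s baseline plus 110 s post-stimulus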
# KCNK3 block: human KCNK3 channel inhibitors, primary screen, CHO cells, FluxOR thallium flux, B-score; Potassium channel subfamily K member 3 (Homo sapiens), O14649; FluxOR fluorescence; active compounds read low; B-score at 10 µM; 340,000 tested, 0.84% active;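 active means B-score under library mean minus 4 SD, starting fluorescence ratio at most library mean plus 5 SD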;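 further: more negative B-score means stronger inhibition of thallium flux through KCNK3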
# KCNQ1 block val: KCNQ1 potassium channel inhibitors, confirmation, cell-based, Tl flux, duplicate | shares compounds with KCNQ1 block | KCNQ1 cell line, FluxOR thallium flux fluorescence | inhibition, % at 10 µM | 1,600 tested, 93% active;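 active means primary screen active, with duplicate mean exceeding buffer control mean plus 3 SD of buffer wells, cut at about 28% in these data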;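 further: 0% = buffer control ratio and 100% = XE991 inhibitor control ratio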
# CHO Tl flux: thallium flux effects in parental CHO cells, counter-screen for KCNQ1 inhibitor project, cell-based, Tl flux. parental CHO-K1, FluxOR thallium flux fluorescence ratio; active compounds read low; zero means no signal rise above baseline. shares compounds with KCNQ1 block. 1,600 tested, 21% active. fluorescence ratio (Tl flux) at 10 µM;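 active means mean of duplicate thallium-flux fluorescence ratios in parental host cells more than 5 SD below the buffer control mean, cut at about 0.38 in these data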;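 further: ratio is peak minus minimum fluorescence divided by baseline fluorescence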
# KCNQ1 ephys val: KCNQ1 channel inhibitors, confirmation, orthogonal assay, cell-based, automated electrophysiology; AID 624120, 2012; 490 tested, 20% active; shares compounds with KCNQ1 block; calls only at 10 µM; KCNQ1-CHO cells, automated patch clamp current;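 active means KCNQ1 current drop exceeding 3 SD of negative control wells, seen in both duplicate runs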;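 further: steady state current during a 2 s step from -80 to +40 mV; negative values mean current inhibition and positive values mean potentiation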
# KCNQ2 spec: KCNQ2 channel inhibition, selectivity assay for KCNQ1 inhibitor project, cell-based; shares compounds with KCNQ1 block; KCNQ2 cells, FluxOR thallium flux fluorescence; inhibition, % at 10 µM; 1,600 tested, 71% active; AID 651746, 2012;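 active means mean percent inhibition of the KCNQ2 thallium signal more than 5 SD above the buffer-only control wells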;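 further: KCNQ2 expressed in CHO cells; 0% = buffer control wells and 100% = XE-991 inhibitor control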
# KCNQ1-KCNE1 inh: KCNQ1/KCNE1 channel inhibition, selectivity assay for KCNQ1 inhibitor project, CHO-K1 cells, thallium flux, FluxOR; shares compounds with KCNQ1 block; FluxOR thallium flux fluorescence; inhibition, % at 10 µM; 1,600 tested, 77% active;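 active means mean percent inhibition of duplicate wells above the buffer-only control mean plus 3 SD of those controls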;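 further: 0% = buffer only wells and 100% = XE-991 inhibitor control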
# * marks the source's active call; other numbers are inactive results; i = inactive; · = no result shown; + = active, no number.
SMILES,KCNQ1 block,KCNK9 inh,Kir21 block,hERG protect,KCNQ1 pot,KCNK3 block,KCNQ1 block val,CHO Tl flux,KCNQ2 spec,KCNQ1-KCNE1 inh,others
COc1cccc(CNC(=O)c2ccncc2)c1,i,i,2.8,-5,i,i,·,·,·,·,
CC(C)Cn1c(=O)c(C(=O)Nc2ccccc2S(N)(=O)=O)c(O)c2ccccc21,8*,i,-0.34,-9,i,i,118*,0.41,63%*,148%*,
c1ccc(CC2CCN(c3ncnc4sccc34)CC2)cc1,8*,i,0.02,-32,i,i,136*,0.33*,89%*,176%*,
O=C(Nc1cccc(Cl)c1)Nc1ccc2nccnc2c1,7*,i,-0.02,-8,i,i,98*,0.43,92%*,100%*,KCNQ1 ephys val=i
CC1CN(c2nc3ccccc3nc2SCC(=O)Nc2cccc(C(F)(F)F)c2)CC(C)O1 (configuration not stated),10*,i,-1.3,-5,i,-15*,120*,0.4,126%*,171%*,KCNQ1 ephys val=i
CCn1c(/C=C/c2ccc(O)c(O)c2)nc2ccccc2c1=O,7*,i,-2.9,-17,i,i,30*,0.52,i,i,
Cc1ccc(OCC(O)CN2CCC(Cc3ccccc3)CC2)c(C)c1 (configuration not stated),7*,i,-4.6*,-17,i,i,31*,0.44,76%*,63%*,
COc1ccc(N2CC(C(=O)Nc3nnc(SCC(=O)NCC4CCCO4)s3)CC2=O)cc1 (configuration not stated),i,i,-0.52,-7,i,i,·,·,·,·,
O=C(O)C(Cc1ccc(OS(=O)(=O)Cc2ccccc2)cc1)NS(=O)(=O)Cc1ccccc1 (configuration not stated),·,·,·,·,·,i,·,·,·,·,
CCOc1ccccc1N1CCN(S(=O)(=O)c2ccc3c4c(cccc24)C(=O)N3)CC1,7*,i,0.21,-7,i,i,69*,0.49,i,79%*,
COc1ccc(Nc2cc(C)nc(NCc3ccccc3)n2)cc1,8*,i,-14*,-28,i,i,124*,0.37*,89%*,98%*,
COc1ccc(-c2nn(-c3ccccc3)cc2C(=O)N2CCN(S(=O)(=O)c3cccc(F)c3)CC2)cc1,i,i,0.17,-13,i,i,·,·,·,·,
CCOc1ccc(-c2c(=O)n(OCc3ccccn3)c3ccccc3[n+]2[O-])cc1,i,i,0.04,-9,i,i,·,·,·,·,
Cc1ccc(-c2csc(NC(=O)CSc3nc4ccccc4c(=O)n3CCCN(C)C)n2)cc1,8*,i,-1.6,-46,i,i,118*,0.29*,101%*,154%*,
Cc1cccc(C(=O)NNC(=S)NC(=O)c2cccs2)c1,i,i,0.93,-4,i,i,·,·,·,·,
CCOc1ccccc1N1CCN(Cc2ccco2)CC1,i,i,0.01,-4,i,i,·,·,·,·,
COc1cc(Cl)ccc1OCc1cc(C(=O)NCc2cc(C(C)C)no2)no1,i,i,0.34,-21,i,i,·,·,·,·,
COCCn1nnnc1C(c1ccccc1OC)N1CCN(C(=O)c2ccco2)CC1 (configuration not stated),i,i,1.7,-2,i,i,·,·,·,·,
CCCn1c(=O)n(C)c(=O)c2c(SCC(=O)NC34CC5CC(CC(C5)C3)C4)nc(CC(C)C)nc21,8*,i,0.13,-19,i,i,136*,0.32*,88%*,148%*,
COC(=O)c1ccccc1NC(=O)COC(=O)c1ccccc1N=Nc1ccc(N(C)C)cc1,i,i,-0.72,-4,i,i,·,·,·,·,
CCN(CC)c1ccc(O)c(C=Nc2ccc(C)c(C)c2)c1,11*,i,0.54,-9,i,i,150*,0.44,110%*,166%*,KCNQ1 ephys val=i
CC1(C)CCN2CCC(C)(C)c3c(O)ccc1c32,11*,i,-2.5,-8,i,i,70*,0.52,62%*,58%*,
C=CCNC(=O)[C@H]1N2C(=O)c3ccccc3C2SC1(C)C (some centres not stated),i,i,0.28,-2,i,i,·,·,·,·,
CC(C)(NS(=O)(=O)OCC(Cl)(Cl)Cl)c1ccccc1,i,i,-4.1,0,i,i,·,·,·,·,
Cc1ccc2nc(SCC(=O)Nc3cc(C(C)(C)C)nn3-c3ccccc3)[nH]c2c1,8*,i,0.73,-10,i,i,96*,0.42,111%*,141%*,KCNQ1 ephys val=+
COc1cccc(C2CC(c3ccc(C)cc3)=NN2C(=O)c2ccccc2F)c1OC (configuration not stated),i,i,1.6,-2,i,i,·,·,·,·,
Cc1ccc2[nH]c3c(NCc4ccco4)ncnc3c2c1,9*,i,0.09,-20,i,i,102*,0.45,70%*,39%*,KCNQ1 ephys val=i
CN1CC=C2C(C#N)=C(N)C(C#N)(C#N)[C@H](c3ccoc3)[C@H]2C1,i,i,-1.5,-13,i,i,·,·,·,·,
O=C(Nc1cccc(S(=O)(=O)N2CCCCC2)c1)Nc1ccc(Cl)cc1Cl,7*,i,1.7,-10,i,i,98*,0.45,97%*,70%*,KCNQ1 ephys val=i
